Calls of active or inactive are those of the source. The calls are words filed in the database; no cut-off is given here.
Legend:
[1] = biological target: Serine/threonine-protein kinase SIK2 (Homo sapiens) (UniProt Q9H0K1); experiment: Inhibition of SIK2 assessed as residual activity at 10 uM relative to control
[2] = biological target: Protein kinase C iota type (Homo sapiens) (UniProt P41743); experiment: Inhibition of PRKCI assessed as residual activity at 10 uM relative to control
[3] = biological target: Macrophage colony-stimulating factor 1 receptor (Homo sapiens) (UniProt P07333); experiment: Inhibition of CSF1R assessed as residual activity at 10 uM relative to control
Summary of the method: (§1)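 Competition kinase-binding assay (KINOMEscan) across a non-redundant panel of 329 kinases beyond the radiometric panel; residual binding expressed relative to control.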

[4] = biological target: Insulin-like growth factor 1 receptor (Homo sapiens) (UniProt P08069); experiment: Inhibition of IGF-1R assessed as residual activity at 1 uM
Summary of the method: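 Radioactivity-based enzymatic activity assay of the named kinase, run as part of a 131-kinase specificity panel at the National Centre for Protein Kinase Profiling (Dundee). Residual activity was read at the stated single inhibitor concentration.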

[5] = biological target: Homeodomain-interacting protein kinase 3 (Homo sapiens) (UniProt Q9H422); experiment: Inhibition of HIPK3 assessed as residual activity at 10 uM relative to control
[6] = biological target: Mitogen-activated protein kinase kinase kinase 9 (Homo sapiens) (UniProt P80192); experiment: Inhibition of MLK1 assessed as residual activity at 1 uM
[7] = biological target: Leucine-rich repeat serine/threonine-protein kinase 2 (Homo sapiens) (UniProt Q5S007); conditions: HEK293, 0.3 to 1 uM
[8] = biological target: Rho-associated protein kinase 1 (Homo sapiens) (UniProt Q13464); experiment: Inhibition of ROCK1 assessed as residual activity at 10 uM relative to control
[9] = biological target: Serine/threonine-protein kinase WNK1 (Homo sapiens) (UniProt Q9H4A3); experiment: Inhibition of WNK1 assessed as residual activity at 1 uM
Chain of Serine/threonine-protein kinase WNK1 (Homo sapiens) (Q9H4A3 whole entry, looked up): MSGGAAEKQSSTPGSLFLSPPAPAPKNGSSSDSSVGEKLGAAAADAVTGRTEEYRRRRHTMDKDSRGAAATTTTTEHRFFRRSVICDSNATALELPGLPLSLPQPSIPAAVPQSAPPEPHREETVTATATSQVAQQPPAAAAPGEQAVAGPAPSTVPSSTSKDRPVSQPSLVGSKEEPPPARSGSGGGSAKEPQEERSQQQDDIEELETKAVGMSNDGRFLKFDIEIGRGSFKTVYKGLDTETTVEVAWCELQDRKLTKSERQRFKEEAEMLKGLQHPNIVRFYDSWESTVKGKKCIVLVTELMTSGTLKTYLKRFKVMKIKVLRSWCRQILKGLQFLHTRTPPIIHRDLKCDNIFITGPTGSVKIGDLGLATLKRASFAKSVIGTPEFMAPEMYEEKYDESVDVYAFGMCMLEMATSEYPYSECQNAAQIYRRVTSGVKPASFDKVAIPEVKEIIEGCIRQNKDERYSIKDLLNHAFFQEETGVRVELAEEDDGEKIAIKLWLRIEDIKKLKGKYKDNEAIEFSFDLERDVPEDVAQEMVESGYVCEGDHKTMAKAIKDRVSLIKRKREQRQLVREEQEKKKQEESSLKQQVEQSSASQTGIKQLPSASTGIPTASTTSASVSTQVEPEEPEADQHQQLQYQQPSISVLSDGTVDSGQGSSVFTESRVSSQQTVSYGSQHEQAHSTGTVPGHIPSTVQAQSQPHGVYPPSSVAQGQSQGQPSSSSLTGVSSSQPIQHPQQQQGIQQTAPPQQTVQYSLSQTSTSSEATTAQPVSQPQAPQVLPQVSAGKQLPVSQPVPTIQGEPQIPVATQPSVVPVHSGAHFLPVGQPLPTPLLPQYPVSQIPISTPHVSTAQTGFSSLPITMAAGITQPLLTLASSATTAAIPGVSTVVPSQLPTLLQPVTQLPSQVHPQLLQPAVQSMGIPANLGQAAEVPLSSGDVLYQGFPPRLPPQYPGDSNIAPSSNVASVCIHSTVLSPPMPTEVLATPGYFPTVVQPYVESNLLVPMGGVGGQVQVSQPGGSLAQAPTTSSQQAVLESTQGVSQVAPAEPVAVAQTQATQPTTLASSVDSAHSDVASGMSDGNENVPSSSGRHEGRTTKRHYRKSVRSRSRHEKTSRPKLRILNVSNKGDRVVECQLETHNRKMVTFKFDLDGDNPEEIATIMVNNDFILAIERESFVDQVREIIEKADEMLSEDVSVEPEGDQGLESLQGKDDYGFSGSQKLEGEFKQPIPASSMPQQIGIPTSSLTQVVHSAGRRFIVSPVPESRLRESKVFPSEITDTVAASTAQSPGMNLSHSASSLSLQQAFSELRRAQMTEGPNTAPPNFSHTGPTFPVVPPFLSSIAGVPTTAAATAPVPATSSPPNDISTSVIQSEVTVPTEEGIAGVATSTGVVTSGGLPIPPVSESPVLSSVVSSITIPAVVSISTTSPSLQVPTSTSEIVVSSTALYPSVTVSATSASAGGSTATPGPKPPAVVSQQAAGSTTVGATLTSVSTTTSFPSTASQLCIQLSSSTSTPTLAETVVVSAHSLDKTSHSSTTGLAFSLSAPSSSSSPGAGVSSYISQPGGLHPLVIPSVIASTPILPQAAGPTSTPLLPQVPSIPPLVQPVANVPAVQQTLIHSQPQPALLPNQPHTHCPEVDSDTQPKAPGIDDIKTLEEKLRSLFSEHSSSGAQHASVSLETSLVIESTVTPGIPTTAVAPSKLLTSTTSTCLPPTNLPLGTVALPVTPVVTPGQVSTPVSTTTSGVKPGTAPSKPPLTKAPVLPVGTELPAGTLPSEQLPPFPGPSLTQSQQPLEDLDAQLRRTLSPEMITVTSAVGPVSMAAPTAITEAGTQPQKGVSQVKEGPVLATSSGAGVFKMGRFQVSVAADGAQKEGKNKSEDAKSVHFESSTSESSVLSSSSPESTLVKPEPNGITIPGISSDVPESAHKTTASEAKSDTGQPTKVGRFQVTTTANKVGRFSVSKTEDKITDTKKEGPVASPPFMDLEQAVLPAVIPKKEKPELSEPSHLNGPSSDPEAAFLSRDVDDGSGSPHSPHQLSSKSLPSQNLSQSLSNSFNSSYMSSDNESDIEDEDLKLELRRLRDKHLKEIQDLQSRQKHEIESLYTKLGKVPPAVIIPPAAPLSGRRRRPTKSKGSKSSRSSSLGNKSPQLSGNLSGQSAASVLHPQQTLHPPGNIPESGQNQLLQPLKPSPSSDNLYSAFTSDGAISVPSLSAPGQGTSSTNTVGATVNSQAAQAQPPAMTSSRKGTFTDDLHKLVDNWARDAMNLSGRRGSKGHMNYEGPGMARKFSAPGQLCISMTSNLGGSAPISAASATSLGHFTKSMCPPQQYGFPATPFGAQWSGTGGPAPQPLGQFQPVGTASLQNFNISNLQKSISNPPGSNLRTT

[10] = biological target: Leukocyte tyrosine kinase receptor (Homo sapiens) (UniProt P29376); experiment: Inhibition of LTK assessed as residual activity at 10 uM relative to control
[11] = test system: Epidermal growth factor receptor (Homo sapiens), P00533 [L861Q]; experiment: Inhibition of EGFR L861Q mutant assessed as residual activity at 10 uM relative to control; assay type: protein assay; summary of the method: as §1
[12] = biological target: SRSF protein kinase 1 (Homo sapiens) (UniProt Q96SB4); experiment: Inhibition of SRPK1 assessed as residual activity at 10 uM relative to control
[13] = biological target: Serine/threonine-protein kinase MRCK alpha (Homo sapiens) (UniProt Q5VT25); experiment: Inhibition of MRCKA assessed as residual activity at 10 uM relative to control
[14] = biological target: Leucine-rich repeat serine/threonine-protein kinase 2 (Mus musculus) (UniProt Q5S006); experiment: Inhibition of LRRK2 in Swiss mouse 3T3 cells assessed as inhibition of Ser935 autophosphorylation after 90 mins by immunoblot method; assay type: cell-based; conditions: NIH3T3
[15] = biological target: T1, Ephrin type-B receptor 2 (Homo sapiens) (UniProt P29323); experiment: Inhibition of EPH-B2 assessed as residual activity at 10 uM
T1 sequence (whole entry): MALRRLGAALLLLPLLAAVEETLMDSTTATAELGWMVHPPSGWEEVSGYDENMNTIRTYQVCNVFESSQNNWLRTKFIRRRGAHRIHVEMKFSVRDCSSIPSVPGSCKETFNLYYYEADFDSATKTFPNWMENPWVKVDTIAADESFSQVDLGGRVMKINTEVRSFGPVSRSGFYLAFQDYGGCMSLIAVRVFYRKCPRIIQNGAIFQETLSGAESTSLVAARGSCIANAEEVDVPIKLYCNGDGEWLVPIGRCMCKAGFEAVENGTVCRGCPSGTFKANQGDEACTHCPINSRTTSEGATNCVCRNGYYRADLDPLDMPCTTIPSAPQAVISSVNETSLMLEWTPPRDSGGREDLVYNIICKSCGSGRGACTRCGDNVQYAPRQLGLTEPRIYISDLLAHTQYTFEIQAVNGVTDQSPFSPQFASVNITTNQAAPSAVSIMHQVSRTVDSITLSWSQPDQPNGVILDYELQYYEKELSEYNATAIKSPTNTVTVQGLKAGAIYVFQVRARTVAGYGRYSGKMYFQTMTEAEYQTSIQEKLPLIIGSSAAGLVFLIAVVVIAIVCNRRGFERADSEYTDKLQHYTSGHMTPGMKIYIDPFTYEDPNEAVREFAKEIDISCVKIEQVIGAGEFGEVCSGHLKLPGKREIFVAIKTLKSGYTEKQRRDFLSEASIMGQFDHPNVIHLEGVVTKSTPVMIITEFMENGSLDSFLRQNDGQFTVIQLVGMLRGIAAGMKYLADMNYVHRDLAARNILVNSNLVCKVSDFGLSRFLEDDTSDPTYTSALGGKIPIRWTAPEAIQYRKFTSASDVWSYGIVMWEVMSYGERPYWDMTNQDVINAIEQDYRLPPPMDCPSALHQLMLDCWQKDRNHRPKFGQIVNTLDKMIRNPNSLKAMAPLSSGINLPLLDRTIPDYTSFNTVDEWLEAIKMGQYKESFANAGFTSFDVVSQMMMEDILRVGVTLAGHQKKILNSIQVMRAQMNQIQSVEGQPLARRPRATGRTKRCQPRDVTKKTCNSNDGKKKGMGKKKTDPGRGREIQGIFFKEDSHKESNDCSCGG
Summary of the method: (§2)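 Standard radioactivity-based enzymatic kinase assays on a 131-kinase panel run by the Dundee profiling service; residual kinase activity recorded.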

[16] = biological target: Serine/threonine-protein kinase PLK2 (Homo sapiens) (UniProt Q9NYY3); experiment: Inhibition of PLK2 assessed as residual activity at 10 uM relative to control
[17] = biological target: Protein-tyrosine kinase 6 (Homo sapiens) (UniProt Q13882); experiment: Inhibition of BRK assessed as residual activity at 1 uM
Summary of the method: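 Radioactivity-based enzymatic assay against a panel of 131 kinases (Dundee profiling). Activity remaining was measured with compound present at the stated concentration.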

[18] = biological target: Protein kinase C eta type (Homo sapiens) (UniProt P24723); experiment: Inhibition of PRKCH assessed as residual activity at 10 uM relative to control
Mus musculus = experiment: Inhibition of LRRK2 in mouse assessed as inhibition of Ser935 autophosphorylation in kidney at 100 mg/kg, ip by immunoblot method; assay type: functional, organism-based; parameters: dose 100 mg/kg
[19] = biological target: Microtubule-associated serine/threonine-protein kinase 1 (Homo sapiens) (UniProt Q9Y2H9); experiment: Inhibition of MAST1 assessed as residual activity at 10 uM relative to control
Chain of Microtubule-associated serine/threonine-protein kinase 1 (Homo sapiens) (Q9Y2H9 whole entry, looked up): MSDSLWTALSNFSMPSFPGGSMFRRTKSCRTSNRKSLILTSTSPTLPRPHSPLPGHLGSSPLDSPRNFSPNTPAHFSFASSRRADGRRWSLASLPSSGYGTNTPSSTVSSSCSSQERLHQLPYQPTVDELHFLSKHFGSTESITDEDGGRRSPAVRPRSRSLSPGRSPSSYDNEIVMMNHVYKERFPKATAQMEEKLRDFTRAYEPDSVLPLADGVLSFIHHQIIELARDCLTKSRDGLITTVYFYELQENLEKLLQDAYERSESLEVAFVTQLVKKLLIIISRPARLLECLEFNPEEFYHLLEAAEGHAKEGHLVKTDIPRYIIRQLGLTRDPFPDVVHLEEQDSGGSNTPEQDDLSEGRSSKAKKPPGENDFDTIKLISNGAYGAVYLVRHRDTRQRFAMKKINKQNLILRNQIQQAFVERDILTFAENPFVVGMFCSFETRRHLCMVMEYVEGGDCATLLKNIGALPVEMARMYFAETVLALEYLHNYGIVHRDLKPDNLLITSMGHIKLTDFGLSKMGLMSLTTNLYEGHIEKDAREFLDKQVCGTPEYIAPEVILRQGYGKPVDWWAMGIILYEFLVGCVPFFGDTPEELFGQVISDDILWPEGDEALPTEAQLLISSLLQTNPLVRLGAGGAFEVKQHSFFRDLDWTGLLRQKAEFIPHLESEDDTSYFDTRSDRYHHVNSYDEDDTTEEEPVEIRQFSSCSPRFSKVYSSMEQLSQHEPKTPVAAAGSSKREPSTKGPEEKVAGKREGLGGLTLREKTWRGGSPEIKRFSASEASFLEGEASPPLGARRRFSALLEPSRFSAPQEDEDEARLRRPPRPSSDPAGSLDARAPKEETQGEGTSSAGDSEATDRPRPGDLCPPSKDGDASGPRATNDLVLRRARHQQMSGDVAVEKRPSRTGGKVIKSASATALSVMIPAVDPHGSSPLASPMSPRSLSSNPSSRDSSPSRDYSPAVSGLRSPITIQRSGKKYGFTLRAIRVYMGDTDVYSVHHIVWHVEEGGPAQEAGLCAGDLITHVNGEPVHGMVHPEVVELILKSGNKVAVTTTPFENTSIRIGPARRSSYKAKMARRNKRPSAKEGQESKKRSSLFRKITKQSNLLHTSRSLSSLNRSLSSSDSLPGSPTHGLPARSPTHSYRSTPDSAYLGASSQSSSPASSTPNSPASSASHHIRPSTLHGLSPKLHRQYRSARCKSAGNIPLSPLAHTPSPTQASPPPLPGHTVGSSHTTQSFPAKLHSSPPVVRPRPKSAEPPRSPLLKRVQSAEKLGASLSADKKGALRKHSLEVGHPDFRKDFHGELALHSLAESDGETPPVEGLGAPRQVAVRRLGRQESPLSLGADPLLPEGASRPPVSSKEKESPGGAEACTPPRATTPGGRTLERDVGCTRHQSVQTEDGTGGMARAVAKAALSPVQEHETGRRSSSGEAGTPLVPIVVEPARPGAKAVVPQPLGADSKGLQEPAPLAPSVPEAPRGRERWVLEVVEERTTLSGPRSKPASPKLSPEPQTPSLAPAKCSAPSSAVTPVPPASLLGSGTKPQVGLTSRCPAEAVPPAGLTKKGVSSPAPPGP

[20] = biological target: Serine/threonine-protein kinase 17B (Homo sapiens) (UniProt O94768); experiment: Inhibition of DRAK2 assessed as residual activity at 10 uM relative to control
Chain of Serine/threonine-protein kinase 17B (Homo sapiens) (O94768 whole entry): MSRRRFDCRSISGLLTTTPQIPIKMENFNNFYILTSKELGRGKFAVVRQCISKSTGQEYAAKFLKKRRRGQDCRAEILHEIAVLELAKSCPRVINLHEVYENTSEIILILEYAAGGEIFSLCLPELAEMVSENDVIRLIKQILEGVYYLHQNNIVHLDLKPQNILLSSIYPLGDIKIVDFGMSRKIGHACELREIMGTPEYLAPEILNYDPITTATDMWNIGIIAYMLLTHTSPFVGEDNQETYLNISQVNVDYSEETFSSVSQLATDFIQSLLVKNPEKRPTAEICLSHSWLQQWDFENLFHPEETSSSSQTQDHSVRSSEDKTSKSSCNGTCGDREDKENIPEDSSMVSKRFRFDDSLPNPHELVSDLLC
Summary of the method: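 Radioactivity-based enzymatic assay of kinase activity, run as part of a 131-kinase profiling panel at the National Centre for Protein Kinase Profiling, Dundee.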

[21] = biological target: Tyrosine-protein kinase CSK (Homo sapiens) (UniProt P41240); experiment: Inhibition of CSK assessed as residual activity at 10 uM; summary of the method: as §2
[22] = biological target: Tyrosine-protein kinase Fer (Homo sapiens) (UniProt P16591); experiment: Inhibition of FER assessed as residual activity at 10 uM relative to control
Chain of Tyrosine-protein kinase Fer (Homo sapiens) (P16591 whole entry, looked up): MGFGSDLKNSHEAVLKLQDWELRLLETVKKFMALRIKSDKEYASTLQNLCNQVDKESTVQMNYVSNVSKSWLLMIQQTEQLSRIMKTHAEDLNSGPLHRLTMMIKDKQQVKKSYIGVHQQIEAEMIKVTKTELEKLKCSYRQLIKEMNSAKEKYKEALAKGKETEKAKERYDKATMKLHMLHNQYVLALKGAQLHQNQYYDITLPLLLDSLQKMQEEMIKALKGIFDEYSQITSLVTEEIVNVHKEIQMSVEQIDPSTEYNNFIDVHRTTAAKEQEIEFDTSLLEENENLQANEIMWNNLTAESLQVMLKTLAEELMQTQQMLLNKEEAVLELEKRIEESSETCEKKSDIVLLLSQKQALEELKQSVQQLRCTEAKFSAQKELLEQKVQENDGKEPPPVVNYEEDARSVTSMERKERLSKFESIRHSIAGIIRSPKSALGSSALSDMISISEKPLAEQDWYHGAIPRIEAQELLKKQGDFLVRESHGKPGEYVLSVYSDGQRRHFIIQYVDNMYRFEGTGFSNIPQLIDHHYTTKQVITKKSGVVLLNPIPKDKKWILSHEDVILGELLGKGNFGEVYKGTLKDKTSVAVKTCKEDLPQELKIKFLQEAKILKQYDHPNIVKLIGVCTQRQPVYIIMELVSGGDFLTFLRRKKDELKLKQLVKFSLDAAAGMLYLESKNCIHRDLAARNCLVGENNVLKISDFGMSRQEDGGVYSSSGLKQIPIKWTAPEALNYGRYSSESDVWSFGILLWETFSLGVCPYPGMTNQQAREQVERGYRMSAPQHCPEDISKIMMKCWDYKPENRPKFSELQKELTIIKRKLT

With `O=C(Nc1cccnc1)c1cc(-c2ccnc(F)c2)ccc1OCc1ccccc1` the Activity [1] was 26%, the Activity [2] was 73% and the Activity [3] was 68%. For the same compound, the Activity [4] was 123%, the Activity [5] was 58% and the Activity [6] was 69%. The inhibition [7] was “Active”, the Activity [8] was 38% and the Activity [9] was 104%. The Activity [10] was 21%, the Activity [11] was 65% and the Activity [12] was 79%. For the same compound, the Activity [13] was 56%, the inhibition [14] was “Dose-dependent effect” and the Activity [15] was 115%. The Activity [16] was 69%, the Activity [17] was 103% and the Activity [18] was 59%. For the same compound, the inhibition (Mus musculus) was “Active”, the Activity [19] was 35% and the Activity [20] was 72%. For the same compound, the Activity [21] was 114% and the Activity [22] was 67%.
